Experimental data: ChEMBL document CHEMBL3734760 (Bioorg Med Chem Lett, 2015)

Assays:
Prolyl endopeptidase FAP = target: T1, Prolyl endopeptidase FAP (Bos taurus, UniProt A5D7B7); experiment: Inhibition of bovine serum FAP
T1 sequence (A5D7B7 whole entry): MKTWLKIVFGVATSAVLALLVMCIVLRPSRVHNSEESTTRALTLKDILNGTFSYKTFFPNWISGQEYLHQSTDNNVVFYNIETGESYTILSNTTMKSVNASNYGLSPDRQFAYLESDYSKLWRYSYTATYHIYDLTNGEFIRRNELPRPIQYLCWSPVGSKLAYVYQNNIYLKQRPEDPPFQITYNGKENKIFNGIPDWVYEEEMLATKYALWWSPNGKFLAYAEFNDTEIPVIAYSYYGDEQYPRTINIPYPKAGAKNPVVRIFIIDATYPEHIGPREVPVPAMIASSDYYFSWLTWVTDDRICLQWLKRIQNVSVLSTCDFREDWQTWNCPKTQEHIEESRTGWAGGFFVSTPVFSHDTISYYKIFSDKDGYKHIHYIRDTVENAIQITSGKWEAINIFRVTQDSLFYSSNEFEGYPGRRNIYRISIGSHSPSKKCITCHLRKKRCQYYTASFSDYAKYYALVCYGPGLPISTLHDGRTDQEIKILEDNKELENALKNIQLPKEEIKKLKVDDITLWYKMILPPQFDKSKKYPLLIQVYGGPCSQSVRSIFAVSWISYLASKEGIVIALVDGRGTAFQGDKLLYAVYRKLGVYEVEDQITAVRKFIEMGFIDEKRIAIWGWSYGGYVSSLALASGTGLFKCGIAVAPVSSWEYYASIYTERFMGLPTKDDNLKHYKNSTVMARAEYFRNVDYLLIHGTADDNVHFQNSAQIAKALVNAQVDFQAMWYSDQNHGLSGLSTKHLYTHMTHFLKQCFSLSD

[1] = target: Voltage-gated inwardly rectifying potassium channel KCNH2 (Homo sapiens, UniProt Q12809); experiment: Inhibition of human ERG assessed as reduction in IKr current
Sequence of Voltage-gated inwardly rectifying potassium channel KCNH2 (Q12809 whole entry): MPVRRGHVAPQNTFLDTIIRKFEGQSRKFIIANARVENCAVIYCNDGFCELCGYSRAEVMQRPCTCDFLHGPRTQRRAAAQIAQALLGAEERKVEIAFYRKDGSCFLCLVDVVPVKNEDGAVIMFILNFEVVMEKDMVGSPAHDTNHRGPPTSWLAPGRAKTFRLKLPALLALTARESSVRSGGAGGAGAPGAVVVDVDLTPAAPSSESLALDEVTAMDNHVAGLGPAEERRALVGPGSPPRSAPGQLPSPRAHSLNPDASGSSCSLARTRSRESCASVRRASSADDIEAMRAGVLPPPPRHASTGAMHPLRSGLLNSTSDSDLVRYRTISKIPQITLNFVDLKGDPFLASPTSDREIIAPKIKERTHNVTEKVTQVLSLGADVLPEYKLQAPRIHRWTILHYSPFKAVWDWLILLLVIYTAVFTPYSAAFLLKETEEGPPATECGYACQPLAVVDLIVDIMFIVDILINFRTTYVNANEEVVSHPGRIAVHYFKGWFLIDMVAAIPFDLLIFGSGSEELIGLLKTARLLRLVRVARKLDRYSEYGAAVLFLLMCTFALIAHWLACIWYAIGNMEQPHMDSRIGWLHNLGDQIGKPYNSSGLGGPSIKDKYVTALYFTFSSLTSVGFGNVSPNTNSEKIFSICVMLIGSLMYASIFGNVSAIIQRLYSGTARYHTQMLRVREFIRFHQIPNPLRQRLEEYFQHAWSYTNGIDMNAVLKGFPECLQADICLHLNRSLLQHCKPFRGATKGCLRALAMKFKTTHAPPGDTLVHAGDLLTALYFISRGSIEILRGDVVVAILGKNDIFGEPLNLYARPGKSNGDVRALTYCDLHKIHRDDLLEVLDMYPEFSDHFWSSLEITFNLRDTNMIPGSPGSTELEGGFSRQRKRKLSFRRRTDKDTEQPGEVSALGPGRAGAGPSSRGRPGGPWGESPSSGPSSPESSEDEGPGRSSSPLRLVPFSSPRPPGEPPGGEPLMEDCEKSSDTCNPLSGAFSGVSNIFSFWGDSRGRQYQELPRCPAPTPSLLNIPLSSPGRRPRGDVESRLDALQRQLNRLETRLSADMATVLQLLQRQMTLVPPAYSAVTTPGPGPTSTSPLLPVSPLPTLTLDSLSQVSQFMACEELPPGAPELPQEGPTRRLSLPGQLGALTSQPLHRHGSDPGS

[2] = target: Voltage-dependent L-type calcium channel subunit alpha-1C (Homo sapiens, UniProt Q13936); experiment: […]
Sequence of Voltage-dependent L-type calcium channel subunit alpha-1C (Q13936 whole entry): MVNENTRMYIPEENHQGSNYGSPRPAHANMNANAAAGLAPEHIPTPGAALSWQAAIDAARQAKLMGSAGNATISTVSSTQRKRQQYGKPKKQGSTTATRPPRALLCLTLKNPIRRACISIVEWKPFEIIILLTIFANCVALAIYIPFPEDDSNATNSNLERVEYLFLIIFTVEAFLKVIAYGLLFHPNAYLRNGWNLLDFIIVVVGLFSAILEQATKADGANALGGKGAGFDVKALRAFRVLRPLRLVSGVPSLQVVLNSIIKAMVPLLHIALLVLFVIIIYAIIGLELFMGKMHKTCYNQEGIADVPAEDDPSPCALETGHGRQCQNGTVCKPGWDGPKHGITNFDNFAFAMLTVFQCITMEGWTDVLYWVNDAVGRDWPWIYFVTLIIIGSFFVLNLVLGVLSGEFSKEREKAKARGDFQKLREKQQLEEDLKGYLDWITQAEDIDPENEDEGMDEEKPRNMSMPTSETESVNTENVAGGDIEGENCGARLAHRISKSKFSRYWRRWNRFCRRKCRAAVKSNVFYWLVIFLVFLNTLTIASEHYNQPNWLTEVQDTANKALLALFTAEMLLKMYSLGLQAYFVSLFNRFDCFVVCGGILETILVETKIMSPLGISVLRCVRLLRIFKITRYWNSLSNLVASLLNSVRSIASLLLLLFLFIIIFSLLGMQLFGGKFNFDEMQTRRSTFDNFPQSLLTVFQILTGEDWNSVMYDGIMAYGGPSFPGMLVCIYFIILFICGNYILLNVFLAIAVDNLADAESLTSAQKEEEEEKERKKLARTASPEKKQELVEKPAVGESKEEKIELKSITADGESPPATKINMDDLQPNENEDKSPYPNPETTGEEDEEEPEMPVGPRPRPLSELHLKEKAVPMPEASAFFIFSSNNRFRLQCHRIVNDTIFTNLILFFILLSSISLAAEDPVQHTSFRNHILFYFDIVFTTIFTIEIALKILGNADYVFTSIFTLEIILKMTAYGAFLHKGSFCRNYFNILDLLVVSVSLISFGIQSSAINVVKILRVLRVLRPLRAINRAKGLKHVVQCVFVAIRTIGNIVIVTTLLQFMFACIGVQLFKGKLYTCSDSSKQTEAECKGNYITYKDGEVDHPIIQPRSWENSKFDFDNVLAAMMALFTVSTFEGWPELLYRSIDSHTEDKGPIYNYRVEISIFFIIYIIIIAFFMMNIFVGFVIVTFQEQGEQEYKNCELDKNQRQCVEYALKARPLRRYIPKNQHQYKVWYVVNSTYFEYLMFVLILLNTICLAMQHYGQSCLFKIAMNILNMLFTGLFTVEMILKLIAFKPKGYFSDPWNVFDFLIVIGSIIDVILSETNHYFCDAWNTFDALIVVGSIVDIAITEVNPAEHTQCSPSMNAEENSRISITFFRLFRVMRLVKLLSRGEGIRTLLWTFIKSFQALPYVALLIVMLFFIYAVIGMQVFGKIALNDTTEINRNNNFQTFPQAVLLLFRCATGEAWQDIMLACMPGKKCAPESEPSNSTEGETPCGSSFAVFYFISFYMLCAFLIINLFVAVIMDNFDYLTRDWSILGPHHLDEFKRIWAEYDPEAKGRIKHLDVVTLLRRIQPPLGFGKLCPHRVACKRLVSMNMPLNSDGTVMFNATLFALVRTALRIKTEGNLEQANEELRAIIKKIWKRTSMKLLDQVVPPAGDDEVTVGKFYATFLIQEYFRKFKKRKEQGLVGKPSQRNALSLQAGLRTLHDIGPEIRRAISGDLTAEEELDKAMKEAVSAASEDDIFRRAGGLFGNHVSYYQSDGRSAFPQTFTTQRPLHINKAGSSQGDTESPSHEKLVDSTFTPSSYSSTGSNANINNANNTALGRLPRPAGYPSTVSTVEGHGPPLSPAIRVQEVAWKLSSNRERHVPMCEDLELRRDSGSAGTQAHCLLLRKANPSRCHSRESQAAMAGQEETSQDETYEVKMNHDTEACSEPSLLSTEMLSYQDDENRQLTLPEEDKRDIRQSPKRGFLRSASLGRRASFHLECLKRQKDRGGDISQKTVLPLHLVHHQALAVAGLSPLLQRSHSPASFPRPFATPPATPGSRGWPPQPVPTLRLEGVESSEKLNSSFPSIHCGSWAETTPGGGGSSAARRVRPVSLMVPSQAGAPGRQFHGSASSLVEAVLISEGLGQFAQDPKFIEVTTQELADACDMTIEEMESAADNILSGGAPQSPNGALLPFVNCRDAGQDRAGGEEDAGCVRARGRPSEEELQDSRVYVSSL

Canis familiaris = experiment: Dose normalized AUC in dog at 1 mg/kg, iv and 2 mg/kg, po; assay type: ADME, organism-based, Canis lupus familiaris; conditions: in vivo
Outline: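 Dogs were dosed 1 mg/kg iv and 2 mg/kg po. AUC is reported normalized to dose in µM h/mg/kg.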

[3] = Plasma clearance in rat at 1 mg/kg, iv and 2 mg/kg, po; assay type: ADME, organism-based
Outline: (§1)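 Rats received 1 mg/kg iv plus 2 mg/kg po, or 0.4 mg/kg iv alone. Plasma clearance is reported in ml/min/kg, half-life in h, and AUC normalized to dose in µM h/mg/kg.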

Rattus norvegicus = experiment: Dose normalized AUC in rat at 1 mg/kg, iv and 2 mg/kg, po; assay type: ADME, organism-based; conditions: in vivo; outline: as §1
[4] = Half life in rat at 1 mg/kg, iv and 2 mg/kg, po; assay type: ADME, organism-based; conditions: in vivo; outline: as §1
Dipeptidyl peptidase 2 = Dipeptidyl peptidase 2 (Homo sapiens, UniProt Q9UHL4); experiment: Inhibition of N-terminal FLAG tagged human QPP expressed in Sf9 cells using Nle-Pro-AMC substrate after 30 mins by plate reader analysis
Dipeptidyl peptidase 8 = Dipeptidyl peptidase 8 (Homo sapiens, UniProt Q6V1X1); experiment: Inhibition of C-terminal His-tagged DPP8 (unknown origin) expressed in COS7 cells using H-Ala-Pro-pNA substrate preincubated for 15 mins; assay type: cell-based, COS-7
Sequence of Dipeptidyl peptidase 8 (Q6V1X1 whole entry): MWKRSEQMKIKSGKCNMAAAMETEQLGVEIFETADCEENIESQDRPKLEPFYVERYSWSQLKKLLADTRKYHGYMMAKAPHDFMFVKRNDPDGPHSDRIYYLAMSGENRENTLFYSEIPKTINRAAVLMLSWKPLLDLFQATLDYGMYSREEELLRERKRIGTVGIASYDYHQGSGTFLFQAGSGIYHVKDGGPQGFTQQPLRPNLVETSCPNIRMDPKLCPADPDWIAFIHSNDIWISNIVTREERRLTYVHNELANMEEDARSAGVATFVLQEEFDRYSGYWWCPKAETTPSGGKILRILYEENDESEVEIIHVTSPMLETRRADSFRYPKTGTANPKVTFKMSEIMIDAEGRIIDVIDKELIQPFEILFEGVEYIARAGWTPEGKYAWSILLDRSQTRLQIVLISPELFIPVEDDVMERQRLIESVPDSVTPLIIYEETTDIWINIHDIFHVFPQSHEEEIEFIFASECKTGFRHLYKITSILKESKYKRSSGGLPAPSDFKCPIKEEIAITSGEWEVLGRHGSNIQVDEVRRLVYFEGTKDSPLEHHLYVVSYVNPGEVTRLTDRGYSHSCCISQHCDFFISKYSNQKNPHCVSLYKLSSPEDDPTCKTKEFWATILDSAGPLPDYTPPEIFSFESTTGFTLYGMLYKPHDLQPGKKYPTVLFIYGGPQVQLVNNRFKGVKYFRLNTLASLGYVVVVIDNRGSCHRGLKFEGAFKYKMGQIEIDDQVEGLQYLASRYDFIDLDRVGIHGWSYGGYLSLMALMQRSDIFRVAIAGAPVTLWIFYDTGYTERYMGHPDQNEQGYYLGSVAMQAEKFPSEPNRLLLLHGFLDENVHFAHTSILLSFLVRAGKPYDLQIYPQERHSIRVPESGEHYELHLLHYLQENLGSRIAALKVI

[5] = Oral bioavailability in dog at 2 mg/kg; assay type: ADME, organism-based, Canis lupus familiaris; conditions: in vivo
[6] = Oral bioavailability in rat at 2 mg/kg; assay type: ADME, organism-based; conditions: in vivo; outline: as §1
[7] = Half life in dog at 1 mg/kg, iv and 2 mg/kg, po; assay type: ADME, organism-based, Canis lupus familiaris; conditions: in vivo
[8] = Plasma clearance in dog at 1 mg/kg, iv and 2 mg/kg, po; assay type: ADME, organism-based, Canis lupus familiaris

| Structure (SMILES) | IC50 (Prolyl endopeptidase FAP) [µM] | clearance [3] [mL/min/kg] | AUC/dose (Rattus norvegicus) [µM·h/mg/kg] | half-life [4] [h] | IC50 (Dipeptidyl peptidase 2) [µM] | IC50 (Dipeptidyl peptidase 8) [µM] | also measured |
| --- | --- | --- | --- | --- | --- | --- | --- |
| N[C@H]1C[C@@H](N2Cc3cn[nH]c3C2)CO[C@@H]1c1cc(F)ccc1F | > 100 | – | – | – | – | – | IC50 [1]: > 30 µM; IC50 [2]: > 30 µM; AUC/dose (Canis familiaris): 16 µM·h/mg/kg |
| N[C@H]1C[C@@H](N2Cc3cnn(S(=O)(=O)C4CCCC4)c3C2)CO[C@@H]1c1cc(F)ccc1F | 26 | 96 | 0.4 | 0.5 | > 100 | > 100 | – |
| CS(=O)(=O)Nc1n[nH]c2c1CN([C@H]1CO[C@H](c3cc(F)ccc3F)[C@@H](N)C1)C2 | 8.8 | 16 | 2.5 | 2 | > 100 | > 100 | – |
| CCS(=O)(=O)Nc1n[nH]c2c1CN([C@H]1CO[C@H](c3cc(F)ccc3F)[C@@H](N)C1)C2 | 32 | 12 | 3.4 | 2.1 | – | – | – |
| CCCS(=O)(=O)n1cc2c(n1)CN([C@H]1CO[C@H](c3cc(F)ccc3F)[C@@H](N)C1)C2 | > 100 | – | – | – | > 100 | > 100 | – |
| N[C@H]1C[C@@H](N2Cc3[nH]nc(NC(=O)C4CC4)c3C2)CO[C@@H]1c1cc(F)ccc1F | 22 | 64 | 0.6 | 5.5 | > 100 | > 100 | – |
| N[C@H]1C[C@@H](N2Cc3[nH]nc(NS(=O)(=O)C4CC4)c3C2)CO[C@@H]1c1cc(F)ccc1F | 3.8 | 24 | 1.6 | 1.5 | > 100 | – | – |
| N[C@H]1C[C@@H](N2Cc3[nH]nc(NC(=O)c4nccs4)c3C2)CO[C@@H]1c1cc(F)ccc1F | 40 | – | – | – | – | – | – |
| CCS(=O)(=O)n1cc2c(n1)CN([C@H]1CO[C@H](c3cc(F)ccc3F)[C@@H](N)C1)C2 | 69 | 1.6 | 22 | 5.2 | > 100 | > 100 | bioavailability [5]: 100%; bioavailability [6]: 84%; half-life [7]: 13 h; IC50 [1]: > 60 µM; IC50 [2]: > 30 µM; AUC/dose (Canis familiaris): 25 µM·h/mg/kg; clearance [8]: 3.3 mL/min/kg |
| N[C@H]1C[C@@H](N2Cc3cn(S(=O)(=O)C4CC4)nc3C2)CO[C@@H]1c1cc(F)ccc1F | > 100 | 0.9 | 47 | 6.2 | – | > 100 | bioavailability [5]: 90%; half-life [7]: 17 h; IC50 [2]: > 30 µM; AUC/dose (Canis familiaris): 25 µM·h/mg/kg; clearance [8]: 1.6 mL/min/kg |
| N[C@H]1C[C@@H](N2Cc3[nH]nc(NS(=O)(=O)Cc4ccncc4)c3C2)CO[C@@H]1c1cc(F)ccc1F | 60 | – | – | – | – | > 100 | – |
| N[C@H]1C[C@@H](N2Cc3[nH]nc(NS(=O)(=O)CC(F)(F)F)c3C2)CO[C@@H]1c1cc(F)ccc1F | 32 | – | – | – | > 100 | > 100 | – |
| CC(C)S(=O)(=O)c1n[nH]c2c1CN([C@H]1CO[C@H](c3cc(F)ccc3F)[C@@H](N)C1)C2 | 16 | – | – | – | > 100 | > 100 | – |
| N[C@H]1C[C@@H](N2Cc3[nH]nc(S(=O)(=O)c4ccccc4)c3C2)CO[C@@H]1c1cc(F)ccc1F | 14 | – | – | – | – | – | – |
| Cn1cnc(S(=O)(=O)n2ncc3c2CN([C@H]2CO[C@H](c4cc(F)ccc4F)[C@@H](N)C2)C3)c1 | 45 | – | – | – | – | – | – |
| CC(C)S(=O)(=O)n1cc2c(n1)CN([C@H]1CO[C@H](c3cc(F)ccc3F)[C@@H](N)C1)C2 | > 100 | 7 | 5.6 | 1.3 | > 100 | > 100 | bioavailability [6]: 93% |
| CS(=O)(=O)c1n[nH]c2c1CN([C@H]1CO[C@H](c3cc(F)ccc3F)[C@@H](N)C1)C2 | 20 | – | – | – | > 100 | – | – |
| N[C@H]1C[C@@H](N2Cc3[nH]nc(NC(=O)c4ccncc4)c3C2)CO[C@@H]1c1cc(F)ccc1F | 27 | – | – | – | > 100 | – | – |
| N[C@H]1C[C@@H](N2Cc3cn(S(=O)(=O)c4cccc(C(F)(F)F)c4)nc3C2)CO[C@@H]1c1cc(F)ccc1F | > 100 | – | – | – | > 100 | – | – |
| N[C@H]1C[C@@H](N2Cc3cn(S(=O)(=O)C4CCCC4)nc3C2)CO[C@@H]1c1cc(F)ccc1F | 50 | 41 | 0.9 | 1.5 | – | – | – |
| CCC(=O)Nc1n[nH]c2c1CN([C@H]1CO[C@H](c3cc(F)ccc3F)[C@@H](N)C1)C2 | 47 | 60 | 0.7 | 2.2 | > 100 | > 100 | – |
| N[C@H]1C[C@@H](N2Cc3[nH]nc(NS(=O)(=O)c4c[nH]cn4)c3C2)CO[C@@H]1c1cc(F)ccc1F | 6.3 | – | – | – | – | – | – |
| N[C@H]1C[C@@H](N2Cc3cn(S(=O)(=O)C(F)(F)F)nc3C2)CO[C@@H]1c1cc(F)ccc1F | > 100 | – | – | – | > 100 | > 100 | – |
| N[C@H]1C[C@@H](N2Cc3cnn(S(=O)(=O)C4CC4)c3C2)CO[C@@H]1c1cc(F)ccc1F | 54 | 24 | 1.7 | 1.6 | – | > 100 | bioavailability [6]: 79% |
| Cn1cnc(S(=O)(=O)n2cc3c(n2)CN([C@H]2CO[C@H](c4cc(F)ccc4F)[C@@H](N)C2)C3)c1 | 95 | – | – | – | – | – | – |
| N[C@H]1C[C@@H](N2Cc3cn(S(=O)(=O)c4ccccc4)nc3C2)CO[C@@H]1c1cc(F)ccc1F | > 100 | – | – | – | – | – | – |
| CS(=O)(=O)n1cc2c(n1)CN([C@H]1CO[C@H](c3cc(F)ccc3F)[C@@H](N)C1)C2 [OMARIGLIPTIN] | > 100 | – | 48 | – | > 100 | > 100 | bioavailability [5]: 100%; half-life [7]: 22 h; IC50 [2]: > 30 µM; AUC/dose (Canis familiaris): 54 µM·h/mg/kg; clearance [8]: 0.9 mL/min/kg |
